Experimental findings from ChEMBL document CHEMBL1681720, “Maintaining potent HTLV-I protease inhibition without the P3-cap moiety in small tetrapeptidic inhibitors” (Bioorg Med Chem Lett, 2011) are described below.

Test [1] concerns the target Protease (Human T-cell leukemia virus type I, UniProt Q82134, L40I). As to the kind of experiment: Inhibition of HTLV-1 protease L40I mutant by fluorimetric assay. The method in brief: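 Recombinant L40I-mutant HTLV-I protease, mutation limits autoproteolysis; fluorescent substrate cleavage. Percent inhibition measured singly at 1, 5, 10, 20, 50 and 100 nM test compound. IC50 read from fitted sigmoid plot, error range from RMSD of the plot.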

Test [2] has as its system T1, Protease (Human T-cell leukemia virus type I), Q82134 [L40I].
T1 sequence (whole entry): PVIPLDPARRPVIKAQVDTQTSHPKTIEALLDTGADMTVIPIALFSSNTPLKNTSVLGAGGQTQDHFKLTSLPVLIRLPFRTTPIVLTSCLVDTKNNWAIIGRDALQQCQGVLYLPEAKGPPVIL
As to the kind of experiment: Inhibition of HTLV-1 protease L40I mutant at 50 nM by fluorimetric assay. The procedure, abridged: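 Recombinant L40I-mutant HTLV-I protease, mutation limits autoproteolysis; fluorescent substrate read-out. Test compound at 50 nM, percent inhibition from single determinations.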

The target of test [3] is Protease (Human immunodeficiency virus 1) (UniProt Q9YQ12). The test can be described thus: Inhibition of recombinant HIV-1 protease at 50 nM.
Chain of Protease (Human immunodeficiency virus 1) (Q9YQ12 as listed by the source): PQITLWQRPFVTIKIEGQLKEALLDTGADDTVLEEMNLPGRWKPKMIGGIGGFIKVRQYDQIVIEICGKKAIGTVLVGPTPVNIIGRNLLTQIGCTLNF

A word on the IC50: it is the concentration that inhibits the measured activity by half. Read a high IC50 as weaker potency in that assay. In general, inhibition refers to the percentage by which the read-out fell short of the control.

Take `CCCC(=O)NC(C(=O)N[C@H](C(=O)N[C@@H](Cc1ccccc1)[C@H](O)C(=O)N1CSC(C)(C)[C@H]1C(=O)NCC(C)(C)C)C(C)(C)C)c1cc(F)c(F)c(F)c1` (stereo in doubt; 20a) [listing 1 of 2 here]: the IC50 in test [1] was determined as 11 nM.

Regarding `CCCC(=O)NC(C(=O)N[C@H](C(=O)N[C@@H](Cc1ccccc1)[C@H](O)C(=O)N1CSC(C)(C)[C@H]1C(=O)NCC(C)(C)C)C(C)(C)C)c1cc(F)c(F)c(F)c1` (stereo in doubt; 19a) [listing 1 of 2 here], in test [1], 13.2 nM corresponded to half-maximal inhibition (IC50).

As for `CC(C)(C)CNC(=O)[C@H]1N(C(=O)[C@@H](O)[C@H](Cc2ccccc2)NC(=O)[C@@H](NC(=O)[C@@H](O)c2ccccc2)C(C)(C)C)CSC1(C)C`, the values for the inhibition in test [2] and in test [3] were 43% and 92%, respectively.

`CC(C)(C)CNC(=O)[C@H]1N(C(=O)[C@@H](O)[C@H](Cc2ccccc2)NC(=O)[C@@H](NC(=O)C2CCCCN2)C(C)(C)C)CSC1(C)C` (stereo in doubt; 14a): the inhibition in test [2] worked out at 24%; in test [3] it was 93%.

For the molecule `CCCC(=O)NC(C(=O)N[C@H](C(=O)N[C@@H](Cc1ccccc1)[C@H](O)C(=O)N1CSC(C)(C)[C@H]1C(=O)NCC(C)(C)C)C(C)(C)C)c1cc(F)c(F)c(F)c1` (stereo in doubt; 20a) [listing 2 of 2 here], the figures for the inhibition in test [2] and in test [3] were 81% and over 99%, respectively.

On to `CCCC(=O)NC(C(=O)N[C@H](C(=O)N[C@@H](Cc1ccccc1)[C@H](O)C(=O)N1CSC(C)(C)[C@H]1C(=O)NCC(C)(C)C)C(C)(C)C)c1cc(F)c(F)c(F)c1` (single isomer, unassigned; enantiomer b), for which the inhibition in test [2] stood at 20%; in test [3] it was 80%.

Turning to `CCCC(=O)NC(C(=O)N[C@H](C(=O)N[C@@H](Cc1ccccc1)[C@H](O)C(=O)N1CSC(C)(C)[C@H]1C(=O)NCC(C)(C)C)C(C)(C)C)c1cc(F)c(F)c(F)c1` (stereo in doubt; 19a) [listing 2 of 2 here], the inhibition in test [2] is 84%; in test [3], over 99%.

`CC(C)[C@H](N)C(=O)N[C@H](C(=O)N[C@@H](Cc1ccccc1)[C@H](O)C(=O)N1CSC(C)(C)[C@H]1C(=O)NCC(C)(C)C)C(C)(C)C`: the results for the inhibition in test [2] and in test [3] were 26% and 96%, respectively.

Turning to `CCCC(=O)NC(C(=O)N[C@H](C(=O)N[C@@H](Cc1ccccc1)[C@H](O)C(=O)N1CSC(C)(C)[C@H]1C(=O)NCC(C)(C)C)C(C)(C)C)c1cc(F)c(F)c(F)c1` (stereo in doubt; 19b), the results for the inhibition in test [2] and in test [3] were 18% and 68%, respectively.

`CC(C)(C)CNC(=O)[C@H]1N(C(=O)[C@@H](O)[C@H](Cc2ccccc2)NC(=O)[C@@H](NC(=O)[C@@H](N)Cc2ccccc2)C(C)(C)C)CSC1(C)C`: the figures for the inhibition in test [2] and in test [3] were 28% and over 99%, respectively.

For `CC(C)(C)CNC(=O)[C@H]1N(C(=O)[C@@H](O)[C@H](Cc2ccccc2)NC(=O)[C@@H](NC(=O)C2CCCCN2)C(C)(C)C)CSC1(C)C` (single isomer, unassigned; enantiomer b), the figures for the inhibition in test [2] and in test [3] were 11% and 54%, respectively.

`CCCC(=O)N[C@H](C(=O)N[C@H](C(=O)N[C@@H](Cc1ccccc1)[C@H](O)C(=O)N1CSC(C)(C)[C@H]1C(=O)NCC(C)(C)C)C(C)(C)C)c1ccccc1` yielded an inhibition in test [2] of 93%. Further, in test [1], the IC50 was 6.4 nM. Also, in test [3], the INH was 99 nM.

In the case of `CC(C)(C)CNC(=O)[C@H]1N(C(=O)[C@@H](O)[C@H](Cc2ccccc2)NC(=O)[C@@H](NC(=O)[C@@H](N)C2CCCCC2)C(C)(C)C)CSC1(C)C`, the inhibition stood at 65% in test [2] and 99% in test [3]. In test [1], this molecule gave a half-maximal inhibitory concentration (IC50) of 35.8 nM.

Regarding `CC(C)(C)CNC(=O)[C@H]1N(C(=O)[C@@H](O)[C@H](Cc2ccccc2)NC(=O)[C@@H](NC(=O)C(C(=O)OCc2ccccc2)c2ccccc2)C(C)(C)C)CSC1(C)C` (mixture of isomers), the inhibition in test [2] worked out at 26%; in test [3], 34%.

For `CC(C)(C)CNC(=O)[C@H]1N(C(=O)[C@@H](O)[C@H](Cc2ccccc2)NC(=O)[C@@H](NC(=O)C(C)(C)c2ccccc2)C(C)(C)C)CSC1(C)C`, the inhibition was determined as 4% in test [2] and 80% in test [3].

Regarding `CC(C)(C)CNC(=O)[C@H]1N(C(=O)[C@@H](O)[C@H](Cc2ccccc2)NC(=O)[C@@H](NC(=O)[C@@H](N)C(C)(C)C)C(C)(C)C)CSC1(C)C`, the inhibition in test [2] came to 19%; in test [3], 95%.

Consider `CC[C@H](C)[C@H](N)C(=O)N[C@H](C(=O)N[C@@H](Cc1ccccc1)[C@H](O)C(=O)N1CSC(C)(C)[C@H]1C(=O)NCC(C)(C)C)C(C)(C)C`, for which the inhibition was found to be 31% in test [2] and 97% in test [3].

Turning to `CC(C)(C)CNC(=O)[C@H]1N(C(=O)[C@@H](O)[C@H](Cc2ccccc2)NC(=O)[C@@H](NC(=O)Cc2ccccc2)C(C)(C)C)CSC1(C)C`, the figures for the inhibition in test [2] and in test [3] were 8% and 22%, respectively.

Regarding `CC(C)(C)CNC(=O)[C@H]1N(C(=O)[C@@H](O)[C@H](Cc2ccccc2)NC(=O)[C@@H](NC(=O)C(=O)c2ccccc2)C(C)(C)C)CSC1(C)C`, the values for the inhibition in test [2] and in test [3] were 33% and 76%, respectively.

`CC(C)(C)CNC(=O)[C@H]1N(C(=O)[C@@H](O)[C@H](Cc2ccccc2)NC(=O)[C@@H](NC(=O)[C@@H](N)c2ccccc2)C(C)(C)C)CSC1(C)C`: the figures for the inhibition in test [2] and in test [3] were 69% and over 99%, respectively. For the same molecule, in test [1], the IC50 came to 37 nM.

Turning to `CCCC(=O)N[C@H](C(=O)N[C@H](C(=O)N[C@@H](Cc1ccccc1)[C@H](O)C(=O)N1CSC(C)(C)[C@H]1C(=O)NCC(C)(C)C)C(C)(C)C)[C@@H](C)CC`, the inhibition is 86% in test [2] and 95% in test [3]. The molecule also had an IC50 in test [1] of 6.1 nM.

Regarding `CC(C)(C)CNC(=O)[C@H]1N(C(=O)[C@@H](O)[C@H](Cc2ccccc2)NC(=O)[C@@H](NC(=O)[C@H](O)c2ccccc2)C(C)(C)C)CSC1(C)C`, the inhibition is 10% in test [2] and 82% in test [3].
